# The list is not random: actives were taken first. Their share in the collection is about 3.3%.
# SIAE primary: blocks human sialic acid acetylesterase; Q9HAT2; SIAE FP-Rh probe binding, fluorescence polarization; inhibition, % at 9.66 µM; 370,000 tested, 0.69% active; AID 1053197;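 active = inhibition above a cutoff: mean of compounds within the control limits plus 3 SD of those, cut at about 17% in these data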;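 also: 0% = plate median of compound wells and 100% = probe without SIAE protein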
# PRMT1 FP inh: blocks human protein arginine methyltransferase 1; Q99873; recombinant PRMT1, activity-based probe fluorescence polarization; inhibition, % at 2.79 µM; 370,000 tested, 1.3% active; AID 652257;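 active = inhibition above about 21% made by adding two undisclosed values, limit read from the data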
# rCAG RNA binder: r(CAG) repeat RNA binding. TO-PRO-1 dye displacement fluorescence. inhibition, % at 3 µM. 370,000 tested, 1.3% active;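 active = inhibition above the plate cutoff, the mean of all test compounds on that plate plus 3 SD, cut at about 35% in these data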;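 also: 0% = DMSO alone and 100% = 100 µM mitoxantrone as full dye displacement; higher means more dye released from RNA so lower well fluorescence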
# HTRA1 inh: HTRA1 (human) protease inhibition; recombinant HTRA1, FP-rhodamine activity-based probe, fluorescence polarization; Q92743; inhibition, % at 5.96 µM; AID 504803; 340,000 tested, 0.5% active; in the data active = inhibition above about 36%;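 also: 0% = enzyme with DMSO and 100% = wells lacking enzyme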
# Target sequence (Q92743 whole entry, looked up): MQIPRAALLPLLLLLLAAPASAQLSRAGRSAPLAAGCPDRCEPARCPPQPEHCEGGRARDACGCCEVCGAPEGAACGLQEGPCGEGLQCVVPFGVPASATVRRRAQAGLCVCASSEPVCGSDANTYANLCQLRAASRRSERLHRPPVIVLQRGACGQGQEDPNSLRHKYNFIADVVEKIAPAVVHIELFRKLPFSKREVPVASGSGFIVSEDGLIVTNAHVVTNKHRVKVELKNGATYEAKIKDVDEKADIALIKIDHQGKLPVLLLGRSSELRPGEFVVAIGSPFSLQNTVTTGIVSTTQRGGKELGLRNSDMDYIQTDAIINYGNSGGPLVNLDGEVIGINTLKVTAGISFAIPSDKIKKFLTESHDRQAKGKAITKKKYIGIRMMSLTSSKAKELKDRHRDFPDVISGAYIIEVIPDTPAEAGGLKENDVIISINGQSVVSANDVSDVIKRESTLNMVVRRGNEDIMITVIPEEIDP
# ABHD4 inh: inhibitors of mouse ABHD4; 370,000 tested, 0.54% active; AID 720543; Q8VD66; purified mABHD4, FP-Rh probe fluorescence polarization; inhibition, % at 8.92 µM;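 active = inhibition exceeding the mean over every tested compound plus 3 SD, cut at about 30% in these data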;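 also: 0% = plate median of compound wells and 100% = S159A mutant with DMSO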
#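 system = mouse ABHD4 enzyme, wild type | medium = HEPES pH 7.0, NaCl, Pluronic buffer | also added = FP-Rh probe | incubation = Enzyme–compound pre-incubation 45 min, then probe 60 min, both 25 °C | technique = fluorescence polarization, excitation 525 nm, emission 598 nm, BODIPY TMR filters | controls = S159A mutant high control, sample median low control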
# PRMT1 inh conf: confirmation of human PRMT1 inhibitors; recombinant His-PRMT1, activity-based probe fluorescence polarization; inhibition, % at 2.79 µM; shares compounds with PRMT1 FP inh; 3,300 tested, 42% active;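 active = mean inhibition across replicates above the hit cutoff derived for the earlier primary screen, cut at about 22% in these data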
# Numbers without * were called inactive; / = no result shown.
SMILES,SIAE primary,PRMT1 FP inh,rCAG RNA binder,HTRA1 inh,ABHD4 inh,PRMT1 inh conf
CCN(CC)C(=O)c1sc2nc(-c3cccs3)cc(-c3cccs3)c2c1N,-15,57*,15,-29,-1,13
O=C(NC1=NCCS1)c1csc2ccccc12,0,27*,7,-1,-3,9
Nc1c(C(=O)Nc2ccc(Cl)cc2)sc2nc(N3CCOCC3)c3c(c12)CCCC3,-7,30*,14,-18,4,46*
C=CCn1c(=N)n(CC(=O)c2ccc(Br)s2)c2ccccc21,1,4,16,0,9,/
N#C/C(=C(/O)COC(=O)c1ccc(O)cc1)c1nc2ccccc2[nH]1,-3,-2,2,8,4,/
C=CCNc1nnc(SC2CC(=O)N(c3ccc(OC)cc3)C2=O)s1 (stereo not drawn),-5,83*,2,-1,4,72*
COCCN1C(=O)[C@H]2C[C@@]13O[C@H](c1ccccn1)N=C3CC1c3ccccc3C[C@@]12C (stereo partly drawn),7,3,-1,/,6,/
O=C1NC(=S)CN1c1ccccc1,4,65*,-4,-1,4,60*
O=C(Nc1cccc(O)c1)c1ccc2c(c1)C(=O)N(Cc1ccco1)C2=O,1,2,9,-37,4,/
O=C(CSc1ncnc2ccccc12)Nc1ccc2c(c1)OCCO2,-4,8,2,0,-10,/
c1ccc2c(c1)-c1nc3ccccc3cc1C2N1CCOCC1 (stereo not drawn),3,-4,1,-5,2,/
COc1ccccc1NC(=O)CCc1nc2ccccc2s1,4,-1,-6,5,2,/
CC(C)(C)c1cc(CCC(=O)NCc2ccncc2)cc(C(C)(C)C)c1O,/,/,/,-4,/,/
CC1(C)CC(=O)C=C(NNC(=O)c2cccnc2)C1,6,0,-6,/,-1,/
C/C=C\C=C\C(=O)N1CC2(CC(c3cccc(NC(=O)COc4ccc(Cl)cc4)c3)=NO2)C[C@H]1C(N)=O (stereo partly drawn),-28,63*,22,-39,-44,22*
O=C(CCC(=O)N/N=C/c1ccc(Br)s1)NCc1ccccc1,7,1,-2,-2,5,/
CCCCOc1ccccc1NC(=O)C=C(C)C,-9,-4,-1,-2,-9,/
CC(C)(C)NC(=O)CSc1n[nH]c(=O)n1-c1ccccc1,4,-1,1,9,5,/
COc1ccc(C(=O)NC(=O)CSc2nc3nc(C)cc(C)n3n2)cc1,3,27*,3,4,4,2
CCC(=O)c1ccc(Oc2nc3c(c(=O)n(C)c(=O)n3C)n2CC)cc1,3,2,-8,-13,6,/
CC(C)(C)Sc1ccc(N)nc1,-1,36*,3,-1,-6,2
N#Cc1c(N)sc(=S)c2c1CCCC2,0,28*,3,0,16,9
CCN(CC)CCn1c2ccccc2c2n[nH]c(=S)nc21,3,85*,-5,10,-5,58*
COc1cccc(NC(=O)c2sc3nc(N4CCOCC4)c4c(c3c2N)CCCC4)c1,6,32*,13,-32,3,8
O=C(COc1ccccc1)NC(=S)Nc1ccc(Br)cn1,6,31*,-2,/,6,3
Oc1sc(C=Nc2ccccc2)c2ccccc12,-2,1,-20,1,1,/
Cc1cccc(C(=O)NN2C(=O)C3C(c4ccccc4)C=CC(c4ccccc4)C3C2=O)c1 (stereo not drawn),-47,1,9,-38,-52,/
c1ccc(-c2csc(NNC3=NCCCCC3)n2)cc1,5,67*,4,-5,19,17
CCN1C(=O)c2cccc3c(Cl)ccc(c23)C1=O,-11,-5,3,3,-8,/
O=C(O)c1ccc(CN2C(=O)CSC2=S)cc1,-32,29*,14,-43,-348,5

# Source: PubChem BioAssay (The Scripps Research Institute Molecular Screening Center)
